For assay [1], the target named is Platelet-derived growth factor receptor beta (Homo sapiens) (UniProt P09619). The experiment in a line: Inhibition of human recombinant PDGFRb at 40 nM in presence of ATP by radiometric assay relative to control.
For assay [2], the target named is Ephrin type-A receptor 2 (Homo sapiens) (UniProt P29317). The experiment in a line: Inhibition of human recombinant EphA2 at 500 nM in presence of ATP by radiometric assay relative to control.
Assay [3] concerns the target T1, cAMP-dependent protein kinase catalytic subunit PRKX (Homo sapiens) (UniProt P51817).
T1 sequence (whole entry): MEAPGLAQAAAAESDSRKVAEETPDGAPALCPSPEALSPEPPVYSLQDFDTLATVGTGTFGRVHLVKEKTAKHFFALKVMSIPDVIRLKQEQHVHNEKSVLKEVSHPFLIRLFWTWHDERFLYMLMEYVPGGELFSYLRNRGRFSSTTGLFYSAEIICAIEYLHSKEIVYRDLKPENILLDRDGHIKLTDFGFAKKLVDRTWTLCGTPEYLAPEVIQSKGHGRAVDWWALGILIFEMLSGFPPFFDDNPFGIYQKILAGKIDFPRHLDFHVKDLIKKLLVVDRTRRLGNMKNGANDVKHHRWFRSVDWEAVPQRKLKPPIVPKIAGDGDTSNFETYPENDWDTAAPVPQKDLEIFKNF
The experiment in a line: Inhibition of human recombinant PRKX at 500 nM in presence of ATP by radiometric assay relative to control.

Assay [4] deals with Serine/threonine-protein kinase MARK2 (Homo sapiens) (UniProt Q7KZI7). As to the kind of experiment: Inhibition of human recombinant MARK2 at 500 nM in presence of ATP by radiometric assay relative to control.
Assay [5] addresses Wee1-like protein kinase 2 (Homo sapiens) (UniProt P0C1S8). The experiment in a line: Inhibition of human recombinant Wee1B at 15 nM related to control ULK1.
Assay [6] deals with Proto-oncogene tyrosine-protein kinase Src (Homo sapiens) (UniProt P12931). As to the kind of experiment: Inhibition of human recombinant SRC at 15 nM in presence of ATP by radiometric assay relative to control.
The target in assay [7] is T2, Beta-adrenergic receptor kinase 1 (Homo sapiens) (UniProt P25098).
T2 sequence (whole entry): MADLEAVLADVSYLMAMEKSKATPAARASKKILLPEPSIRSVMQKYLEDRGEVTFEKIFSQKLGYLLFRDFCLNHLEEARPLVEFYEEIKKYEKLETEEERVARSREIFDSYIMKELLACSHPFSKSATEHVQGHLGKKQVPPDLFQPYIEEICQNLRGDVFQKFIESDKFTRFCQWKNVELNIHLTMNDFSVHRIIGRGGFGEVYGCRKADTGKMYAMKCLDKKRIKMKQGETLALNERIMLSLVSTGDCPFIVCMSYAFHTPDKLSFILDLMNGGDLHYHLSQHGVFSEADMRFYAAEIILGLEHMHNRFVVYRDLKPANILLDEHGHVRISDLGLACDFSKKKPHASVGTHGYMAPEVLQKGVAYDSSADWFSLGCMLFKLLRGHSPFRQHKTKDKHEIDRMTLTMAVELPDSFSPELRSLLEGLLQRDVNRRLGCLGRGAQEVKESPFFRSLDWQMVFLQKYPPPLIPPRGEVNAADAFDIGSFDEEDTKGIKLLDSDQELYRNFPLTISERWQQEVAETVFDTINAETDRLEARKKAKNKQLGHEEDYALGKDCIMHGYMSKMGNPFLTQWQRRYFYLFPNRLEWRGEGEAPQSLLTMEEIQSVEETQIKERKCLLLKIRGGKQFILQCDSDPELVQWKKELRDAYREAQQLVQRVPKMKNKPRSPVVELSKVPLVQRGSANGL
As to the kind of experiment: Inhibition of human recombinant BARK1 at 15 nM in presence of ATP by radiometric assay relative to control. In short, it runs like this:
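Part of a radiometric in vitro activity panel of 327 recombinant human kinases. Each kinase was tested in duplicate at one inhibitor concentration. Activity remaining was expressed as a percentage of the vehicle control, and percent inhibition was taken as 100 minus that value.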

The target of assay [8] is Homeodomain-interacting protein kinase 1 (Homo sapiens) (UniProt Q86Z02). As to the kind of experiment: Inhibition of human recombinant HIPK1 at 15 nM in presence of ATP by radiometric assay relative to control.
Assay [9] addresses T3, Inhibitor of nuclear factor kappa-B kinase subunit alpha (Homo sapiens) (UniProt O15111).
T3 sequence (whole entry): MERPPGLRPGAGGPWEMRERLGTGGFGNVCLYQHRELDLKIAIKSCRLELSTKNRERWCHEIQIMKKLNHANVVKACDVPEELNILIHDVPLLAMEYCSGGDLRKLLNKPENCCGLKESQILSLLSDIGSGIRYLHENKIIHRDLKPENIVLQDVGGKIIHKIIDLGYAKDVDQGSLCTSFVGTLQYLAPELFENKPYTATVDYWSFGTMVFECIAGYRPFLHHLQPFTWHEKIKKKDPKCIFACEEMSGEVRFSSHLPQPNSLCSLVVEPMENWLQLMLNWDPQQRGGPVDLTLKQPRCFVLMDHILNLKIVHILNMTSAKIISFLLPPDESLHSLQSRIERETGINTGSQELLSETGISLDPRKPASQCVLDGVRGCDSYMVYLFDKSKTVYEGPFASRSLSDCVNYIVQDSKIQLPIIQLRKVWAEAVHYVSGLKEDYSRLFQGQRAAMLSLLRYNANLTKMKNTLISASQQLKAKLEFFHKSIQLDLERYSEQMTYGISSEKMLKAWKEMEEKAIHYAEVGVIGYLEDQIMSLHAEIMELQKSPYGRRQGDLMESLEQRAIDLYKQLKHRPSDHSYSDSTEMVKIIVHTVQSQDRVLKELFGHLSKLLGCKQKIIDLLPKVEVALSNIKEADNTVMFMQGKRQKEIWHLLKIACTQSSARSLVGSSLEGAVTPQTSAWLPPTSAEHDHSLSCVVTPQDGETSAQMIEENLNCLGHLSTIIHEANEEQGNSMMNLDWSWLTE
The experiment in a line: Inhibition of human recombinant IKKa at 15 nM in presence of ATP by radiometric assay relative to control.

The text below walks through data of ChEMBL document CHEMBL5653631, “A Potent and Selective ULK1 Inhibitor Suppresses Autophagy and Sensitizes Cancer Cells to Nutrient Stress” (iScience, 2018).

Chain of Serine/threonine-protein kinase MARK2 (Homo sapiens) (Q7KZI7 whole entry): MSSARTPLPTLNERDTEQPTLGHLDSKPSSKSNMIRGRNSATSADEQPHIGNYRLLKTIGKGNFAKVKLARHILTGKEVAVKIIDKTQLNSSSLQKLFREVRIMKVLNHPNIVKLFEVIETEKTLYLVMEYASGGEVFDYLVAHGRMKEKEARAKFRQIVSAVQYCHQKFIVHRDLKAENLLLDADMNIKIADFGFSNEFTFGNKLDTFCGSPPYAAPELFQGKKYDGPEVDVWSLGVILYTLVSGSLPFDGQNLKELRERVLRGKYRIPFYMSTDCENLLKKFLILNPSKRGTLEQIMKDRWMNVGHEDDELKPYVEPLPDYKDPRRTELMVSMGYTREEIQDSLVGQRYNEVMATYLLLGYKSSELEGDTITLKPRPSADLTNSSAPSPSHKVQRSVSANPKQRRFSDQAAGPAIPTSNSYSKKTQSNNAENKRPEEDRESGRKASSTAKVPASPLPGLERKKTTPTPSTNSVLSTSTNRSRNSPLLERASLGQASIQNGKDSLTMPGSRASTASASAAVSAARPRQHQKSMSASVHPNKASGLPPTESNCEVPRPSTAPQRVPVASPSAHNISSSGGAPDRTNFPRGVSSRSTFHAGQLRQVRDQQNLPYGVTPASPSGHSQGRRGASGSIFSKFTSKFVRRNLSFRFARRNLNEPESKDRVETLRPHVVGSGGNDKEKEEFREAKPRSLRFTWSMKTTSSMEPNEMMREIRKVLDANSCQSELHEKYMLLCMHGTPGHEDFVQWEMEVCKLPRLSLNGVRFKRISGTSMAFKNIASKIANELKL
Chain of Ephrin type-A receptor 2 (Homo sapiens) (P29317 whole entry): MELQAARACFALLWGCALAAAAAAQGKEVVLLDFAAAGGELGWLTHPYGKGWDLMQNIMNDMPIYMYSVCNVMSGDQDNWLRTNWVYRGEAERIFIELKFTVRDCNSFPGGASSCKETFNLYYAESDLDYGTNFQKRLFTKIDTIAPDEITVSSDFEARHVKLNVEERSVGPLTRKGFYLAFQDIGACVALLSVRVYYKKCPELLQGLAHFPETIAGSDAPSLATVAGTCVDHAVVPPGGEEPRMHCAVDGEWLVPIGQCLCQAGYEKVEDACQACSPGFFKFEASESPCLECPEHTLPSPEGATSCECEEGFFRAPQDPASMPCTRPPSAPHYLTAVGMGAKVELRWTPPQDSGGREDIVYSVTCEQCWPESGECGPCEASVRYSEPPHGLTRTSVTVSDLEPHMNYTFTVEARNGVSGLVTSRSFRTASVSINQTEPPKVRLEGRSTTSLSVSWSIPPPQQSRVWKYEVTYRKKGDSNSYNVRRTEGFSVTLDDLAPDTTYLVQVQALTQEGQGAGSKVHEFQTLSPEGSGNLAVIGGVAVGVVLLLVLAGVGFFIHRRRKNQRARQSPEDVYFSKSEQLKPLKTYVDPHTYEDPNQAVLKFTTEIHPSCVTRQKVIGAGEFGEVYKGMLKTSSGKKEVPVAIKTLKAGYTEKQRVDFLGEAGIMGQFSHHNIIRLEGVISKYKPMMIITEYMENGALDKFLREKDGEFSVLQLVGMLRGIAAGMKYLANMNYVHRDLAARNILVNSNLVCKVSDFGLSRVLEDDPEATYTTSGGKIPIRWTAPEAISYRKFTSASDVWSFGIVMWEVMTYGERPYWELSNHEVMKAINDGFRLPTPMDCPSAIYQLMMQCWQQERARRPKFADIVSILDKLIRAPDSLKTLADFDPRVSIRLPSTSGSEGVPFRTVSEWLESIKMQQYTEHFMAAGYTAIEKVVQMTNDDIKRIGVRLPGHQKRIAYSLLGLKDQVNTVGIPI
Chain of Wee1-like protein kinase 2 (Homo sapiens) (P0C1S8 whole entry, looked up): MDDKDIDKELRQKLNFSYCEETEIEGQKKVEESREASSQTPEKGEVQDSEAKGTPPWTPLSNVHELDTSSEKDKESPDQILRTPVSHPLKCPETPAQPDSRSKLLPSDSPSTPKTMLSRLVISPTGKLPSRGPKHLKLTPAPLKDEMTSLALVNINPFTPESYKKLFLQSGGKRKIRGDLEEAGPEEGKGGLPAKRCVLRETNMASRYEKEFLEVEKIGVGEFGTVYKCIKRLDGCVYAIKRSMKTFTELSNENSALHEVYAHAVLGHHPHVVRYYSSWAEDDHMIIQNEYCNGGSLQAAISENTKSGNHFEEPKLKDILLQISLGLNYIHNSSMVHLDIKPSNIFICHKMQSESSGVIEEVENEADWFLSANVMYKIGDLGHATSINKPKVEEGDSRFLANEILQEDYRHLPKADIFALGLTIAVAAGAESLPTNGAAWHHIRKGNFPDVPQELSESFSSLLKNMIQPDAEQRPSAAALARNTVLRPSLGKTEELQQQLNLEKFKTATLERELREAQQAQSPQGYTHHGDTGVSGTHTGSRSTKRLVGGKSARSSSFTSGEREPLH
Chain of Platelet-derived growth factor receptor beta (Homo sapiens) (P09619 whole entry): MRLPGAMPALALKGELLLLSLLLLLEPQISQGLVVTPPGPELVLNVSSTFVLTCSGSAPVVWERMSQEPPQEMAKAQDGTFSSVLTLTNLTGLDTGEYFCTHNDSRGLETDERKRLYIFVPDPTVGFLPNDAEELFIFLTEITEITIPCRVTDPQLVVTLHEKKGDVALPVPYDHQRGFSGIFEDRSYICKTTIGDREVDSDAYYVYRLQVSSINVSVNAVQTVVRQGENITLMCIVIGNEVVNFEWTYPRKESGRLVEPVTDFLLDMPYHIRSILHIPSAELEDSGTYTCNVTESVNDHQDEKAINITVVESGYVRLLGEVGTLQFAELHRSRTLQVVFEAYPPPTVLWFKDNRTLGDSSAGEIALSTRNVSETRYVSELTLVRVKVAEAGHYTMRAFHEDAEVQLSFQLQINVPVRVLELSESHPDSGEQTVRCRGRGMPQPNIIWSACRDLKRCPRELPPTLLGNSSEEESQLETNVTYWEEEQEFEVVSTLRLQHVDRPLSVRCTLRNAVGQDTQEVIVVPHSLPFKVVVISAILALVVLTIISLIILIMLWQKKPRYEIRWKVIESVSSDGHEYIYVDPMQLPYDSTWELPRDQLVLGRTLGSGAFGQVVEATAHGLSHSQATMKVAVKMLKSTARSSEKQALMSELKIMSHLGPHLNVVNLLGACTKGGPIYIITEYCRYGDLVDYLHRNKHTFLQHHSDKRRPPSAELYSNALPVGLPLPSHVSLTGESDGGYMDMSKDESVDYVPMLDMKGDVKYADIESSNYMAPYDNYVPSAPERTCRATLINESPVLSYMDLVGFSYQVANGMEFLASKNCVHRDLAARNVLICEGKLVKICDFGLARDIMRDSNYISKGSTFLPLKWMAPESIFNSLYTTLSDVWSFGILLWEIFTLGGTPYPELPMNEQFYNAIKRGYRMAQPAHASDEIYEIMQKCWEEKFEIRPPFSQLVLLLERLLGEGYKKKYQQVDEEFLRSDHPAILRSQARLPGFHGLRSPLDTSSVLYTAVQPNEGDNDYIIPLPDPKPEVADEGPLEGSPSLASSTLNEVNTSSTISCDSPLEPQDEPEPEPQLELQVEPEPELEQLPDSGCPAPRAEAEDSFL
Chain of Proto-oncogene tyrosine-protein kinase Src (Homo sapiens) (P12931 2-536 limits assumed): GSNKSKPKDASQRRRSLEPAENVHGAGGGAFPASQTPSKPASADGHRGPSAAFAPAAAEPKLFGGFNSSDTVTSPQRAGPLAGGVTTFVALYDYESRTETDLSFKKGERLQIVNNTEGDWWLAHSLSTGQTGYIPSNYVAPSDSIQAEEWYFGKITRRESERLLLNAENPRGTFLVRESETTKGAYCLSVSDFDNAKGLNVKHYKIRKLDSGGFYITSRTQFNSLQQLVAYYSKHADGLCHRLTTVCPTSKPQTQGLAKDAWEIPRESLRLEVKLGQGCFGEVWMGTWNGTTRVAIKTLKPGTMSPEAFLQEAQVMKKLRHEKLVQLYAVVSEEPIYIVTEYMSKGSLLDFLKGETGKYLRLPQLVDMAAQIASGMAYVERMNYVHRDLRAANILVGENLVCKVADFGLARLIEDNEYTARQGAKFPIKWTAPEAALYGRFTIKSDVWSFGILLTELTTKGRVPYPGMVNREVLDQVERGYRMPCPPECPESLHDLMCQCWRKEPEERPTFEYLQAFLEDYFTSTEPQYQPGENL

Turning to `O=C(N[C@@H](C1CC1)C(F)(F)F)c1cc(-c2cnn3cc(-c4ccc(F)cc4)cnc23)cs1`, the inhibition in assay [1] was found to be 5%.

As to `CNC(=O)c1ccccc1Oc1nc(Nc2cc(OC)c(OC)c(OC)c2)ncc1Br`, the inhibition was 2% in assay [2], 16% in assay [3] and 50% in assay [4].

For `CC(C)[C@H](NC(=O)c1cc(-c2cnn3cc(-c4ccc(OCCN5CCCCC5)cc4)cnc23)cs1)C(F)(F)F`, the fold change (FC) in assay [5] came to 0.13. Besides, the inhibition in assay [6] is 15%; in assay [7], 0%; in [8], 0%; in assay [9], 1%.
